# Results of several laboratories.
# Lines come from different studies, so protocols differ.
# ALDH2: Aldehyde dehydrogenase, mitochondrial (ALDH2, Homo sapiens, UniProt P05091)
# CYP3A4: Cytochrome P450 3A4 (CYP3A4, Homo sapiens, UniProt P08684)
# CHRM1: Muscarinic acetylcholine receptor M1 (CHRM1, Homo sapiens, UniProt P11229)
# HDAC11: Histone deacetylase 11 (HDAC11, Homo sapiens, UniProt Q96DB2)
SMILES,target,assay,system,conditions,IC50 [µM]
O=C1Nc2ccccc2C12CC2c1cc(Cl)c(O)c(Cl)c1 (stereo not drawn),ALDH2,"enzyme activity, inhibitor, fluorescence",,,> 50
C=CCn1c(=O)c2cnc(Nc3ccc(N4CCN(C)CC4)cc3)nc2n1-c1ccc2c(n1)[C@@](O)(CC)CC2,CYP3A4,"enzyme activity, inhibitor",,,7
Nc1cnccc1Nc1ccc(Cl)c(Cl)c1,"Endonuclease III-like protein 1 (NTHL1, Homo sapiens, UniProt P78549)","enzyme activity, inhibitor",,,> 100
CN(C)C(=O)c1cc2cnc(Nc3ccc(-c4ccc5c(=O)cc(N6CCOCC6)oc5c4)cc3)nc2n1C1CCCC1,CYP3A4,"enzyme activity, inhibitor, fluorescence",,pH 8,56.1
O=C(CCNC(=O)CNC(=O)CC(c1ccccc1)(c1ccccc1)c1ccccc1)NC[C@@H]1CCCN(Cc2cccnc2F)C1,CHRM1,"ligand displacement, radioligand",,cell membranes,> 30
Cc1cc2c(cc1C)N[C@H](c1ccccc1)[C@@H](O)C(=O)N2,"Tyrosine-protein kinase JAK1 (JAK1, Homo sapiens, UniProt P23458)","enzyme activity, inhibitor, ELISA",,,0.804
CCc1oc2cc(F)c(F)cc2c1C(=O)c1cc(Br)c(O)c(Br)c1,"Solute carrier organic anion transporter family member 1B1 (SLCO1B1, Homo sapiens, UniProt Q9Y6L6)","transporter uptake, inhibitor, radiometric",,oocytes,7.34
CC(C)N(CCC(=O)c1ccc2ccccc2c1)Cc1ccccc1,ALDH2,"enzyme activity, inhibitor, fluorescence",,,< 10
O=C(CCNC(=O)CNC(=O)CC(c1ccccc1)(c1ccccc1)c1ccccc1)NCC1CCN(Cc2ccc(F)cc2)CC1,CHRM1,"ligand displacement, radioligand",,cell membranes,5.9
O=C1Nc2ccccc2/C1=C\c1cc(F)c(O)c(F)c1,ALDH2,"enzyme activity, inhibitor, fluorescence",,,0.9
O=C(O)c1cc(-c2ccc(-n3ccnn3)cc2)c2ccc(-c3ccc(C(F)(F)F)cc3)cc2c1,CYP3A4,"enzyme activity, inhibitor",,,7.07
COc1ccc(N(Cc2nc(-c3ccc(F)cc3)cs2)C(=O)CCCCCC(=O)NO)cc1,HDAC11,"enzyme activity, inhibitor",,,> 10
OCc1ccc(-c2nn(Cc3ccccc3)c3ccccc23)o1,"Cytochrome P450 1A2 (CYP1A2, Homo sapiens, UniProt P05177)","enzyme activity, inhibitor","human, liver microsomes",,0.9
N=C(N)c1ccc2cc(OC(=O)c3ccc(N=C(N)N)cc3)ccc2c1,"Coagulation factor XII (F12, Homo sapiens, UniProt P00748)","enzyme activity, inhibitor",,,0.0326
CC(C)(C)S(=O)(=O)c1cc2c(Nc3ccc4scnc4c3)ncnc2cc1OCCOP(=O)(O)O,CYP3A4,"enzyme activity, inhibitor","human, liver microsomes","5 min, pH 7.4, testosterone probe",49
COc1ccc(N(Cc2csc(-c3ccccc3)n2)C(=O)CCCCCC(=O)NO)cc1,HDAC11,"enzyme activity, inhibitor",,,> 10
OC[C@H]1O[C@@H](Oc2ccc(O)c3cccc(O)c23)[C@H](O)[C@@H](O)[C@@H]1O,ALDH2,"enzyme activity, inhibitor, fluorescence",,,< 10
CCCN(CCC)S(=O)(=O)c1ccc(C(=O)O)cc1,"Taste receptor type 2 member 14 (TAS2R14, Homo sapiens, UniProt Q9NYV8)","inositol phosphate, antagonist, TR-FRET",,,600
